Results on eight compounds are retold here after ChEMBL document CHEMBL1137348, “Determination of the binding mode of thienopyrimidinedione antagonists to the human gonadotropin releasing hormone receptor using structure-activity relationships, site-directed mutagenesis, and homology modeling” (J Med Chem, 2006).

The target of assay [1] is Gonadotropin-releasing hormone receptor (Homo sapiens, UniProt P30968, H306E). The assay is described as follows: Displacement of [His5, D-Tyr6]GnRH from GnRHR H306E mutant expressed in COS7 cells. The class given is cell-based, COS-7. In outline: (§1)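 Human GnRH-R mutants (all in F272(6.40)L background) electroporated into COS-7 cells. Membranes taken 36-48 h later and lysed by nitrogen cavitation. Shaken 2 h at room temperature, then filtered and scintillation counted.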

For assay [2], the target named is Gonadotropin-releasing hormone receptor (Homo sapiens, UniProt P30968, N27A). The assay is described as follows: Displacement of [His5, D-Tyr6]GnRH from GnRHR N27A mutant expressed in COS7 cells. The class given is cell-based, COS-7. In a few lines:
as §1

In assay [3] the target is Gonadotropin-releasing hormone receptor (Homo sapiens, UniProt P30968, Y284L). Put plainly: Displacement of [His5, D-Tyr6]GnRH from GnRHR Y284L mutant expressed in COS7 cells. The format is cell-based, COS-7. In a few lines:
as §1

Assay [4] concerns the target Gonadotropin-releasing hormone receptor (Homo sapiens, UniProt P30968, D302A). The assay is described as follows: Displacement of [His5, D-Tyr6]GnRH from GnRHR D302A mutant expressed in COS7 cells. The class given is cell-based, COS-7. In outline: as §1
Assay [5] concerns the target Gonadotropin-releasing hormone receptor (Homo sapiens, UniProt P30968, Y290L). Put plainly: Displacement of [His5, D-Tyr6]GnRH from GnRHR Y290L mutant expressed in COS7 cells. The format is cell-based, COS-7. In a few lines:
as §1

Assay [6] deals with Gonadotropin-releasing hormone receptor (Homo sapiens, UniProt P30968, L300A). Put plainly: Displacement of [His5, D-Tyr6]GnRH from GnRHR L300A mutant expressed in COS7 cells. The class given is cell-based, COS-7. In outline:
as §1

In assay [7] the target is Gonadotropin-releasing hormone receptor (Homo sapiens, UniProt P30968, H306A). The assay is described as follows: Displacement of [His5, D-Tyr6]GnRH from GnRHR H306A mutant expressed in COS7 cells. The class given is cell-based, COS-7. In a few lines: as §1
Assay [8] concerns the target Gonadotropin-releasing hormone receptor (Homo sapiens, UniProt P30968, M24I). Put plainly: Displacement of [His5, D-Tyr6]GnRH from GnRHR M24I mutant expressed in COS7 cells. The format is cell-based, COS-7. In outline: as §1
In assay [9] the target is Gonadotropin-releasing hormone receptor (Homo sapiens, UniProt P30968, F309L). Put plainly: Displacement of [His5, D-Tyr6]GnRH from GnRHR F309L mutant expressed in COS-7 cells. The class given is cell-based. In a few lines:
as §1

Assay [10] has as its target Gonadotropin-releasing hormone receptor (Homo sapiens, UniProt P30968, F272L). The assay is described as follows: Displacement of [125I]-His5, D-Tyr6]GnRH from GnRHR F272L mutant expressed in COS7 cells. The format is cell-based, COS-7. In outline:
as §1

The target of assay [11] is Gonadotropin-releasing hormone receptor (Homo sapiens, UniProt P30968, Q208E). The assay is described as follows: Displacement of [His5, D-Tyr6]GnRH from GnRHR Q208E mutant expressed in COS7 cells. The class given is cell-based, COS-7. In a few lines:
as §1

In assay [12] the target is Gonadotropin-releasing hormone receptor (Homo sapiens, UniProt P30968, D302N). Put plainly: Displacement of [His5, D-Tyr6]GnRH from GnRHR D302N mutant expressed in COS7 cells. The format is cell-based, COS-7. In outline:
as §1

For assay [13], the target named is Gonadotropin-releasing hormone receptor (Homo sapiens, UniProt P30968, F309Q). Put plainly: Displacement of [His5, D-Tyr6]GnRH from GnRHR F309Q mutant expressed in COS7 cells. The class given is cell-based, COS-7. In outline:
as §1

The target in assay [14] is Gonadotropin-releasing hormone receptor (Homo sapiens, UniProt P30968, F313L). The assay is described as follows: Displacement of [His5, D-Tyr6]GnRH from GnRHR F313L mutant expressed in COS7 cells. The format is cell-based, COS-7. In a few lines:
as §1

Gonadotropin-releasing hormone receptor (Homo sapiens, UniProt P30968, D302A), sequence (P30968 whole entry D302A): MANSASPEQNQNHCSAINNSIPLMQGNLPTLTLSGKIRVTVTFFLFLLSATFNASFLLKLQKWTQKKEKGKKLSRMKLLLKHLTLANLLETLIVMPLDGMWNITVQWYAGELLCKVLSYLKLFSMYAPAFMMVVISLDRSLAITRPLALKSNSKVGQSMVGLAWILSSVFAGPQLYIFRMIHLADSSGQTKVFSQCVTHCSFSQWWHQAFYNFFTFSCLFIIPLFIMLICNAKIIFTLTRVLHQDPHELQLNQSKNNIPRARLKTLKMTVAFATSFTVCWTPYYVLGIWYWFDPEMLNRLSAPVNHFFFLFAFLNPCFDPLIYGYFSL
Gonadotropin-releasing hormone receptor (Homo sapiens, UniProt P30968, Y284L), sequence (P30968 whole entry Y284L): as the sequence (P30968 whole entry D302A) above, with Y284L, A302D counted along it
Gonadotropin-releasing hormone receptor (Homo sapiens, UniProt P30968, F272L), sequence (P30968 whole entry F272L): as the sequence (P30968 whole entry D302A) above, with F272L, A302D counted along it
Gonadotropin-releasing hormone receptor (Homo sapiens, UniProt P30968, D302N), sequence (P30968 whole entry D302N): as the sequence (P30968 whole entry D302A) above, with A302N counted along it
Gonadotropin-releasing hormone receptor (Homo sapiens, UniProt P30968, H306A), sequence (P30968 whole entry H306A): as the sequence (P30968 whole entry D302A) above, with A302D, H306A counted along it
Gonadotropin-releasing hormone receptor (Homo sapiens, UniProt P30968, F309L), sequence (P30968 whole entry F309L): as the sequence (P30968 whole entry D302A) above, with A302D, F309L counted along it
Gonadotropin-releasing hormone receptor (Homo sapiens, UniProt P30968, M24I), sequence (P30968 whole entry M24I): as the sequence (P30968 whole entry D302A) above, with M24I, A302D counted along it
Gonadotropin-releasing hormone receptor (Homo sapiens, UniProt P30968, H306E), sequence (P30968 whole entry H306E): as the sequence (P30968 whole entry D302A) above, with A302D, H306E counted along it
Gonadotropin-releasing hormone receptor (Homo sapiens, UniProt P30968, F313L), sequence (P30968 whole entry F313L): as the sequence (P30968 whole entry D302A) above, with A302D, F313L counted along it
Gonadotropin-releasing hormone receptor (Homo sapiens, UniProt P30968, Q208E), sequence (P30968 whole entry Q208E): as the sequence (P30968 whole entry D302A) above, with Q208E, A302D counted along it
Gonadotropin-releasing hormone receptor (Homo sapiens, UniProt P30968, N27A), sequence (P30968 whole entry N27A): as the sequence (P30968 whole entry D302A) above, with N27A, A302D counted along it
Gonadotropin-releasing hormone receptor (Homo sapiens, UniProt P30968, F309Q), sequence (P30968 whole entry F309Q): as the sequence (P30968 whole entry D302A) above, with A302D, F309Q counted along it
Gonadotropin-releasing hormone receptor (Homo sapiens, UniProt P30968, Y290L), sequence (P30968 whole entry Y290L): as the sequence (P30968 whole entry D302A) above, with Y290L, A302D counted along it
Gonadotropin-releasing hormone receptor (Homo sapiens, UniProt P30968, L300A), sequence (P30968 whole entry L300A): as the sequence (P30968 whole entry D302A) above, with L300A, A302D counted along it

With `CN(CCc1ccccc1)Cc1c(-c2ccc([N+](=O)[O-])cc2)sc2c1c(=O)n(-c1ccccc1)c(=O)n2Cc1c(F)cccc1F`, the IC50 in [1] was 7100 nM; in [2] it was 1300 nM; in assay [3], greater than 10000 nM; in assay [4] it was 1600 nM; in [5] it was 1900 nM; in assay [6], greater than 10000 nM. In addition, the IC50 in [7] was 3300 nM; in assay [8], greater than 10000 nM; in assay [9] it was greater than 10000 nM; in assay [10], 1100 nM; in [11], 5000 nM; in [12], 1900 nM. Moreover, the IC50 in assay [13] and in assay [14] was greater than 10000 nM each time.

In the case of `CN(CCc1ccccn1)Cc1c(-c2ccc([N+](=O)[O-])cc2)sc2c1c(=O)n(-c1ccccc1)c(=O)n2Cc1c(F)cccc1F`, the IC50 came out at 400 nM in [1]; 200 nM in assay [2]; 2000 nM in assay [3]; 58 nM in assay [4]; 900 nM in assay [5]; 110 nM in assay [6]. The IC50 in [7] is 240 nM; in assay [8] it was greater than 10000 nM; in [9] it was 2650 nM; in assay [10], 52 nM; in assay [11], 450 nM; in [12], 40 nM. Further, the IC50 was 3600 nM in assay [13] and 4500 nM in assay [14].

For `CC(=O)Nc1ccc(-c2sc3c(c2CN(C)Cc2ccccc2)c(=O)n(-c2ccccc2)c(=O)n3Cc2c(F)cccc2F)cc1`, the half-maximal inhibitory concentration (IC50) in assay [1] came to 1600 nM; in [2], 31 nM; in [3] it was 4400 nM; in assay [4], 210 nM; in [5], 52 nM; in assay [6], 240 nM. The IC50 in assay [7] came out at 1700 nM; in assay [8], 2300 nM; in assay [9], 1100 nM; in [10], 29 nM; in assay [11] it was 230 nM; in assay [12], 160 nM. The concentration for half-maximal inhibition (IC50) in assay [13] stood at 2400 nM; in [14] it was 2000 nM.

For `CN(Cc1ccccc1)Cc1c(-c2ccc(N)cc2)sc2c1c(=O)n(-c1ccccc1)c(=O)n2Cc1c(F)cccc1F`, the IC50 in [1] is 500 nM; in assay [2] it was 370 nM; in assay [3] it was greater than 10000 nM; in assay [4], 390 nM; in assay [5], 390 nM; in [6], 1600 nM. The IC50 stood at 710 nM in assay [7]; 4000 nM in assay [8]; 950 nM in [9]; 210 nM in assay [10]; 1500 nM in assay [11]; 530 nM in assay [12]. In addition, the IC50 in [13] and in assay [14] was greater than 10000 nM throughout.

Regarding `CN(Cc1ccccc1)Cc1c(-c2ccc([N+](=O)[O-])cc2)sc2c1c(=O)n(-c1ccccc1)c(=O)n2Cc1c(F)cccc1F`, the IC50 in [1] is greater than 10000 nM; in [2], 1600 nM; in assay [3], greater than 10000 nM; in [4] it was 1900 nM; in assay [5], 1100 nM; in assay [6], greater than 10000 nM. The IC50 in [7] is 3000 nM; in [8] it was greater than 10000 nM; in [9] it was greater than 10000 nM; in assay [10] it was 600 nM; in assay [11] it was greater than 10000 nM; in [12] it was 1400 nM. In addition, the IC50 in [13] and in assay [14] was greater than 10000 nM each time.

Take `CN(Cc1ccccc1)Cc1c(-c2ccc(NC(=O)c3ccccc3)cc2)sc2c1c(=O)n(-c1ccccc1)c(=O)n2Cc1c(F)cccc1F`: the IC50 in assay [1] came out at 800 nM; in [2] it was 26 nM; in assay [3], 1500 nM; in assay [4], 15 nM; in [5], 20 nM; in assay [6] it was 22 nM. Further, the IC50 in assay [7] is 400 nM; in assay [8] it was 380 nM; in assay [9], 100 nM; in [10] it was 6 nM; in assay [11], 31 nM; in [12] it was 13 nM. Moreover, the IC50 came out at 220 nM in assay [13] and 400 nM in assay [14].

`CN(Cc1ccccc1)Cc1c(-c2ccc(NC3=NCCN3)cc2)sc2c1c(=O)n(-c1ccccc1)c(=O)n2Cc1c(F)cccc1F`: the IC50 in assay [1] was determined as 800 nM; in assay [2], 480 nM; in [3] it was 5000 nM; in assay [4] it was 3300 nM; in assay [5] it was 350 nM; in assay [6], 1020 nM. The IC50 was 4400 nM in [7]; greater than 10000 nM in [8]; 1800 nM in [9]; 240 nM in assay [10]; 1400 nM in [11]; 2100 nM in [12]. For the same compound, the results for the IC50 in [13] and in assay [14] were 5200 nM and greater than 10000 nM, respectively.

Turning to `CN(Cc1ccccc1)Cc1c(-c2ccc(NC(=O)NCc3ccccc3)cc2)sc2c1c(=O)n(-c1ccccc1)c(=O)n2Cc1c(F)cccc1F`, the IC50 in assay [1] was 4000 nM; in [2], 30 nM; in [3], 6000 nM; in assay [4], 1100 nM; in [5], 70 nM; in assay [6] it was 190 nM. The IC50 in assay [7] was 600 nM; in assay [8] it was 390 nM; in assay [9] it was 900 nM; in [10], 20 nM; in assay [11], 70 nM; in assay [12], 500 nM. The values for the half-maximal inhibitory concentration (IC50) in [13] and in assay [14] were 1200 nM and 1400 nM, respectively.
